Data published in ChEMBL document CHEMBL1142188, “Fitness costs of fluoroquinolone resistance in Streptococcus pneumoniae” (2007).
Values after ≈ are worked out from the molar mass of the structure shown.

Tests used:
[1] = system: Streptococcus pneumoniae; test: Antimicrobial activity against Streptococcus pneumoniae R6 transformants with parC D83Y and gyrA E85K mutation; type: functional
Outline: (§1)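 MIC by Etest on tryptic soy agar with 5% sheep blood, incubated overnight at 35°C, or by serial dilution in Mueller-Hinton broth with 5% horse blood per CLSI protocols. Each assay was run twice. Strains were R6 or R6 transformed with QRDR alleles from levofloxacin-resistant clinical isolates, with mutations confirmed by PCR sequencing.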

[2] = system: Streptococcus pneumoniae; test: Antimicrobial activity against Streptococcus pneumoniae R6 transformants with parC S79Y and gyrA E85K mutation in presence of reserpine
[3] = system: Streptococcus pneumoniae; test: Antimicrobial activity against Streptococcus pneumoniae R6 transformants with parE D435N and gyrA S81F mutation in presence of reserpine
[4] = system: Streptococcus pneumoniae; test: Antimicrobial activity against Streptococcus pneumoniae R6 transformants with parC S79F and gyrA E85K mutation in presence of reserpine
[5] = system: Streptococcus pneumoniae; test: Antimicrobial activity against Streptococcus pneumoniae R6 transformants with gyrA S81Y mutation; type: functional; outline: as §1
[6] = system: Streptococcus pneumoniae; test: Antimicrobial activity against Streptococcus pneumoniae R6 transformants with parC D83Y and gyrA S81Y mutation in presence of reserpine
[7] = system: Streptococcus pneumoniae; test: Antimicrobial activity against Streptococcus pneumoniae R6 transformants with parC D83Y and gyrA S81Y mutation; type: functional; outline: as §1
[8] = system: Streptococcus pneumoniae; test: Antimicrobial activity against Streptococcus pneumoniae R6 transformants with parE D435N and gyrA S81Y mutation; type: functional; outline: as §1
[9] = system: Streptococcus pneumoniae; test: Antimicrobial activity against Streptococcus pneumoniae R6 transformants with parC S79F and gyrA S81Y mutation; type: functional; outline: as §1
[10] = system: Streptococcus pneumoniae; test: Antimicrobial activity against Streptococcus pneumoniae R6 transformants with parC S79Y mutation in presence of reserpine
[11] = system: Streptococcus pneumoniae; test: Antimicrobial activity against Streptococcus pneumoniae R6 transformants with parC D83Y and gyrA E85K mutation in presence of reserpine
[12] = system: Streptococcus pneumoniae; test: Antimicrobial activity agaisnt Streptococcus pneumoniae R6 transformants with parC S79F and gyrA E85K mutation; type: functional; outline: as §1
[13] = system: Streptococcus pneumoniae; test: Antimicrobial activity agaisnt Streptococcus pneumoniae R6 transformants with parC D83Y and gyrA S81F mutation in presence of reserpine
[14] = system: Streptococcus pneumoniae; test: Antimicrobial activity against Streptococcus pneumoniae R6 transformants with parC S79Y and gyrA S81F mutation in presence of reserpine
[15] = system: Streptococcus pneumoniae; test: Antimicrobial activity against Streptococcus pneumoniae R6 transformants with parC D83Y mutation; type: functional; outline: as §1
[16] = system: Streptococcus pneumoniae; test: Antimicrobial activity against Streptococcus pneumoniae R6 transformants with parC S79F and gyrA S81F mutation; type: functional; outline: as §1
[17] = system: Streptococcus pneumoniae; test: Antimicrobial activity against Streptococcus pneumoniae R6 transformants with parC S79Y and gyrA E85K mutation; type: functional; outline: as §1
[18] = system: Streptococcus pneumoniae; test: Antimicrobial activity against Streptococcus pneumoniae R6 transformants with parE D435N and gyrA S81F mutation; type: functional; outline: as §1
[19] = system: Streptococcus pneumoniae; test: Antimicrobial activity against Streptococcus pneumoniae R6 transformants with parC D83Y mutation in presence of reserpine
[20] = system: Streptococcus pneumoniae; test: Antimicrobial activity against Streptococcus pneumoniae R6 transformants with parE D435N and gyrA S81Y mutation in presence of reserpine
[21] = system: Streptococcus pneumoniae; test: Antimicrobial activity against Streptococcus pneumoniae R6 transformants with parC S79F mutation in presence of reserpine
[22] = system: Streptococcus pneumoniae; test: Antimicrobial activity against Streptococcus pneumoniae R6 transformants with parC S79F and gyrA S81Y mutation in presence of reserpine
[23] = system: Streptococcus pneumoniae; test: Antimicrobial activity against Streptococcus pneumoniae R6 transformants with parE D435N and gyrA E85K mutation; type: functional; outline: as §1
[24] = system: Streptococcus pneumoniae; test: Antimicrobial activity against Streptococcus pneumoniae R6 transformants with gyrA S81F mutation in presence of reserpine
[25] = system: Streptococcus pneumoniae; test: Antimicrobial activity against Streptococcus pneumoniae R6 transformants with parE D435N and gyrA E85K mutation in presence of reserpine
[26] = system: Streptococcus pneumoniae; test: Antimicrobial activity against Streptococcus pneumoniae R6 transformants with parC D83Y and gyrA S81F mutation; type: functional; outline: as §1
[27] = system: Streptococcus pneumoniae; test: Antimicrobial activity against Streptococcus pneumoniae R6 transformants with gyrA S81F mutation; type: functional; outline: as §1
[28] = system: Streptococcus pneumoniae; test: Antimicrobial activity against Streptococcus pneumoniae R6 transformants with gyrA S81Y mutation in presence of reserpine
[29] = system: Streptococcus pneumoniae; test: Antimicrobial activity against Streptococcus pneumoniae R6 transformants with parE D435N mutation in presence of reserpine
[30] = system: Streptococcus pneumoniae; test: Antimicrobial activity against Streptococcus pneumoniae R6 transformants with parC S79Y and gyrA S81F mutation; type: functional; outline: as §1
[31] = system: Streptococcus pneumoniae; test: Antimicrobial activity against Streptococcus pneumoniae R6 transformants with parC S79F and gyrA S81F mutation in presence of reserpine
[32] = system: Streptococcus pneumoniae; test: Antimicrobial activity agaisnt Streptococcus pneumoniae R6 transformants with parC S79Y mutation; type: functional; outline: as §1
[33] = system: Streptococcus pneumoniae; test: Antimicrobial activity against Streptococcus pneumoniae R6; type: functional; outline: as §1
[34] = system: Streptococcus pneumoniae; test: Antimicrobial activity against Streptococcus pneumoniae R6 transformants with gyrA E85K mutation; type: functional; outline: as §1
[35] = system: Streptococcus pneumoniae; test: Antimicrobial activity against Streptococcus pneumoniae R6 transformants with parC S79F mutation; type: functional; outline: as §1
[36] = system: Streptococcus pneumoniae; test: Antimicrobial activity against Streptococcus pneumoniae R6 transformants with parE D435N mutation; type: functional; outline: as §1

| Structure (SMILES) | MIC [1] | MIC [5] | MIC [7] | MIC [8] | MIC [9] | MIC [12] | MIC [15] | MIC [16] | MIC [17] | MIC [18] | MIC [23] | MIC [26] | MIC [27] | MIC [30] | MIC [32] | MIC [33] | MIC [34] | MIC [35] | MIC [36] | other results |
| --- | --- | --- | --- | --- | --- | --- | --- | --- | --- | --- | --- | --- | --- | --- | --- | --- | --- | --- | --- | --- |
| O=C(O)c1cn(C2CC2)c2cc(N3CCNCC3)c(F)cc2c1=O [CIPROFLOXACIN] | 64 µg/mL (≈ 193 µM) | 2 µg/mL (≈ 6.04 µM) | 64 µg/mL (≈ 193 µM) | 64 µg/mL (≈ 193 µM) | 64 µg/mL (≈ 193 µM) | 32 µg/mL (≈ 96.6 µM) | 3 µg/mL (≈ 9.05 µM) | 64 µg/mL (≈ 193 µM) | 64 µg/mL (≈ 193 µM) | 32 µg/mL (≈ 96.6 µM) | < 4 µg/mL | 32 µg/mL (≈ 96.6 µM) | 1 µg/mL (≈ 3.02 µM) | 64 µg/mL (≈ 193 µM) | – | – | – | – | – | MIC [2]: 32 µg/mL; MIC [3]: 16 µg/mL; MIC [4]: 32 µg/mL; MIC [6]: 32 µg/mL; MIC [10]: 2 µg/mL; MIC [11]: 32 µg/mL; MIC [13]: 8 µg/mL; MIC [14]: 32 µg/mL; MIC [19]: 2 µg/mL; MIC [20]: 32 µg/mL; MIC [21]: 2 µg/mL; MIC [22]: 32 µg/mL; MIC [24]: 1 µg/mL; MIC [25]: < 4 µg/mL; MIC [28]: 2 µg/mL; MIC [29]: 2 µg/mL; MIC [31]: 32 µg/mL |
| COc1c(N2CCNC(C)C2)c(F)cc2c(=O)c(C(=O)O)cn(C3CC3)c12 (centres undefined) [GATIFLOXACIN] | 2 µg/mL (≈ 5.33 µM) | 0.25 µg/mL (≈ 0.666 µM) | ≥ 4 µg/mL | ≥ 4 µg/mL | ≥ 4 µg/mL | ≥ 4 µg/mL | 0.12 µg/mL (≈ 0.32 µM) | ≥ 4 µg/mL | ≥ 4 µg/mL | 2 µg/mL (≈ 5.33 µM) | 0.25 µg/mL (≈ 0.666 µM) | 4 µg/mL (≈ 10.7 µM) | 0.25 µg/mL (≈ 0.666 µM) | ≥ 4 µg/mL | 0.12 µg/mL (≈ 0.32 µM) | 0.12 µg/mL (≈ 0.32 µM) | 0.25 µg/mL (≈ 0.666 µM) | 0.12 µg/mL (≈ 0.32 µM) | 0.12 µg/mL (≈ 0.32 µM) | – |
| CO/N=C1\CN(c2nc3c(cc2F)c(=O)c(C(=O)O)cn3C2CC2)CC1CN (centres undefined) [GEMIFLOXACIN] | 0.5 µg/mL (≈ 1.28 µM) | 0.12 µg/mL (≈ 0.308 µM) | 0.25 µg/mL (≈ 0.642 µM) | 0.25 µg/mL (≈ 0.642 µM) | 0.5 µg/mL (≈ 1.28 µM) | 1 µg/mL (≈ 2.57 µM) | 0.06 µg/mL (≈ 0.154 µM) | 0.5 µg/mL (≈ 1.28 µM) | 1 µg/mL (≈ 2.57 µM) | 0.25 µg/mL (≈ 0.642 µM) | < 0.06 µg/mL | 0.12 µg/mL (≈ 0.308 µM) | 0.12 µg/mL (≈ 0.308 µM) | 1 µg/mL (≈ 2.57 µM) | 0.06 µg/mL (≈ 0.154 µM) | 0.03 µg/mL (≈ 0.077 µM) | 0.06 µg/mL (≈ 0.154 µM) | 0.06 µg/mL (≈ 0.154 µM) | 0.06 µg/mL (≈ 0.154 µM) | – |
| C[C@H]1COc2c(N3CCN(C)CC3)c(F)cc3c(=O)c(C(=O)O)cn1c23.C[C@H]1COc2c(N3CCN(C)CC3)c(F)cc3c(=O)c(C(=O)O)cn1c23.O [LEVOFLOXACIN] | > 32 µg/mL | 3 µg/mL | > 32 µg/mL | > 32 µg/mL | > 32 µg/mL | > 32 µg/mL | – | > 32 µg/mL | > 32 µg/mL | > 32 µg/mL | – | > 32 µg/mL | – | > 32 µg/mL | – | – | – | – | – | – |
| COc1c(N2C[C@@H]3CCCN[C@@H]3C2)c(F)cc2c(=O)c(C(=O)O)cn(C3CC3)c12 [MOXIFLOXACIN] | 4 µg/mL (≈ 9.96 µM) | > 0.5 µg/mL | 4 µg/mL (≈ 9.96 µM) | 4 µg/mL (≈ 9.96 µM) | 4 µg/mL (≈ 9.96 µM) | 8 µg/mL (≈ 19.9 µM) | – | 8 µg/mL (≈ 19.9 µM) | 8 µg/mL (≈ 19.9 µM) | 4 µg/mL (≈ 9.96 µM) | 0.5 µg/mL (≈ 1.25 µM) | 4 µg/mL (≈ 9.96 µM) | 0.5 µg/mL (≈ 1.25 µM) | 8 µg/mL (≈ 19.9 µM) | – | – | 0.25 µg/mL (≈ 0.623 µM) | – | – | – |
